# Assay outcomes: PubChem, several laboratories
# TbHK1 inh = Trypanosoma brucei hexokinase 1 inhibitors, primary screen, biochemical, G6PDH-coupled NADH absorbance, MLSCN library. hexokinase 1 [Trypanosoma brucei]. actives 0.11% (n = 220,000). recombinant TbHK1, G6PDH-coupled NADH A340. inhibition, % at 10 µM;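 active = inhibition of 50% or more in the single-dose primary screen; inactive = inhibition below 50%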
# S1P3 antag-1 = S1P3 receptor antagonists, primary screen, cell-based. CHO S1P3 NFAT-BLA reporter, FRET fluorescence, antagonist mode. actives 0.27% (n = 170,000). Sphingosine 1-phosphate receptor 3 (Homo sapiens), Q99500. AID 485, 2006. inhibition, % at 4.98 µM;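 active = inhibition above the plate cutoff, the mean inhibition of test wells on that plate plus 3 SD, cut at about 28% in these data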;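 note: cells challenged with S1P at its EC80 of 0.8 µM; blue over green emission ratio from cleaved BLA substrate after 4 h stimulation; 0% = S1P-stimulated wells and 100% = unstimulated DMSO-only wells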
# Target sequence (Q99500 whole entry, looked up): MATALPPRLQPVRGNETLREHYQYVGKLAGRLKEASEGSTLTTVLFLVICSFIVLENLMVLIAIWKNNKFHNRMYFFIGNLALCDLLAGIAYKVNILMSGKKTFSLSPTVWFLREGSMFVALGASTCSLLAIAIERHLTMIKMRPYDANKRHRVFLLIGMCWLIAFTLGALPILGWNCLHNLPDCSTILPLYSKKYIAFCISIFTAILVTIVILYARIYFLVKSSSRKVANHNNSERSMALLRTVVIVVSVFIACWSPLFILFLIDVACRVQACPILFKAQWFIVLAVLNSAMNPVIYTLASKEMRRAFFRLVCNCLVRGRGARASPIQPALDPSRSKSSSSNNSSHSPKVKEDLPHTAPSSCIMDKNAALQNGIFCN
# Calb biofilm kill = clotrimazole potentiators killing C. albicans biofilm, primary screen, 4-compound mixtures; C. albicans biofilm persisters + clotrimazole, fluorescence viability; primary screen in compound mixtures of four per well; inhibition, % at 7.6 µM; actives 0.02% (n = 120,000);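 active = inhibition above 30.3% in the primary screen of four-compound pools, then above 30% when the compound was retested; inconclusive = passed the primary limit but could not be retested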;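 note: compounds exposed to preformed 24 h biofilms for 48 h; 0% = untreated biofilm control and 100% = clotrimazole plus chlorhexidine kill blank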
#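 Assay system: C. albicans biofilms / Medium: RPMI/MOPS medium, pH 7.0 / Schedule: biofilm formation 24 h, compound exposure 48 h, 37 °C / Measured by: Alamar Blue fluorescence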
# S1P4 antagonist = S1P4 receptor antagonists, primary screen, cell-based. Sphingosine 1-phosphate receptor 4 (Homo sapiens), O95977. S1P4-expressing cells, antagonist mode, reporter read-out. inhibition, % at 4.98 µM. actives 0.26% (n = 220,000). AID 1510, 2009; in the data active = inhibition above about 29%;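 note: 0% = wells stimulated with agonist and 100% = vehicle wells without agonist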
# Target sequence (O95977 whole entry, looked up): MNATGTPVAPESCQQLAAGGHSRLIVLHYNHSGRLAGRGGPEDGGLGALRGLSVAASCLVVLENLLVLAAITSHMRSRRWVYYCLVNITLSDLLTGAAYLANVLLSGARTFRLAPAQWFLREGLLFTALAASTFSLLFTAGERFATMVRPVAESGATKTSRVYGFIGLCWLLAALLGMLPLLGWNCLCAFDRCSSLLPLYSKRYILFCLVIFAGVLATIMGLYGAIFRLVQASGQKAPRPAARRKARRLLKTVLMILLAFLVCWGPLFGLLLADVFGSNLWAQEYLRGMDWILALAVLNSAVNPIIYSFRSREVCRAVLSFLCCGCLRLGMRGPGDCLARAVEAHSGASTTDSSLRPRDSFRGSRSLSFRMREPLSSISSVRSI
# Dynein transport = inhibitors of GR-EGFP nuclear translocation, primary screen, dynein cargo transport inhibitor project, imaging, high-content, 3617.4 mouse cells | test concentration mostly 20 µM; stimulated with dexamethasone, 1 µM; hits give low values | z-score, hits read low | actives 0.47% (n = 220,000) | AID 1381, 2008;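 active = plate z-score of nuclear minus cytoplasmic receptor signal below a set negative limit, without overly bright fluorescence or cell loss, cut at about -3.5 in these data, passing the limit was not always enough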;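 note: z-score of nuclear minus cytoplasmic ring GR-EGFP intensity difference per well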
#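 medium = tetracycline-free induction medium containing charcoal-stripped FBS | also added = 1.0 µM final dexamethasone stimulus | schedule = 48 h induction, 1 h compound, 30 min dex at 37 °C | technique = fixed, Hoechst-stained cells imaged at 10x for EGFP | measure = GR-EGFP nuclear translocation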
# S1P4 ag = S1P4 receptor agonists, primary screen, cell-based; activation, % at 4.98 µM; S1P4-expressing cell line, agonist reporter assay; Sphingosine 1-phosphate receptor 4 (Homo sapiens), O95977; AID 1509, 2009; actives 0.35% (n = 220,000); in the data active = activation above about 11%;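 note: 0% = DMSO vehicle and 100% = reference agonist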
# S1P3 antag-2 = S1P3 receptor antagonists, retest, confirmation, cell-based. inhibition, % at 4.98 µM. CHO S1P3 NFAT-BLA reporter, FRET, antagonist mode. AID 1429, 2008. shares compounds with S1P3 antag-1. actives 30% (n = 240);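 active = inhibition above the hit threshold that was computed for the earlier primary screen, cut at about 30% in these data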;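 note: 0% = S1P-stimulated wells and 100% = unstimulated DMSO-only wells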
# Dynein confirm = dynein cargo transport inhibitors, GR-EGFP translocation, confirmation, imaging, high-content imaging, GR-EGFP cells; shares compounds with Dynein transport; 3617.4 GR-EGFP nuclear translocation imaging, dexamethasone-induced; calls only at 20 µM; actives 69% (n = 1,000);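 active = inhibition of receptor movement into the nucleus at or above a set limit in both runs, with normal cell brightness and cell count; inconclusive = limit reached in only one run, brightness and count normal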;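 note: dexamethasone at 1 µM final in well for 30 min; nuclear minus cytoplasmic GR-EGFP mean intensity difference in channel 2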
# S1P4 ag conf = S1P4 receptor agonists, retest, confirmation, cell-based, high throughput; shares compounds with S1P4 ag; S1P4 agonist cell-based reporter assay; activation, % at 4.98 µM; actives 7% (n = 740); AID 1523, 2009; in the data active = activation above about 12%;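 note: 0% = vehicle and 100% = full reference agonist response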
# S1P1 ag = S1P1 receptor agonists, human, counter-screen for S1P4 agonist project, cell-based. shares compounds with S1P4 ag. actives 4% (n = 740). AID 1563, 2009. S1P1 agonist cell-based assay, activation. activation, % at 4.98 µM; in the data active = activation above about 21%;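 note: 0% = vehicle wells and 100% = reference agonist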
# S1P4 antag cf = S1P4 receptor antagonists, human, confirmation, cell-based; actives 71% (n = 520); shares compounds with S1P4 antagonist; S1P4-expressing cell line, antagonist mode, reporter read-out; inhibition, % at 4.98 µM; in the data active = inhibition above about 30%
# S1P1 antag = S1P1 receptor antagonists, human, counter-screen for S1P4 antagonist project, cell-based | shares compounds with S1P4 antagonist | AID 1564, 2009 | actives 37% (n = 520) | inhibition, % at 4.98 µM | cell-based S1P1 antagonist counterscreen, inhibition; in the data active = inhibition above about 40%;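 note: receptor stimulated with S1P near its EC80; 0% = agonist stimulated wells and 100% = vehicle only wells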
# Starred values were filed as active, the others as inactive; i = inactive; ? = inconclusive; . = no result given; + = active, no number. An excerpt weighted towards active compounds, which were near 1.3% of everything screened.
SMILES,TbHK1 inh,S1P3 antag-1,Calb biofilm kill,S1P4 antagonist,Dynein transport,S1P4 ag,Dynein confirm,others
CN(CCCNC(=O)CSc1cc(=O)n(C)c2ccc(Cl)cc12)Cc1ccccc1,7.2,4.1,8.5,4.3,0.178,-0.4,.,
Cc1ccc(-c2cn3nc(-c4ccccc4)c(-c4ccccc4)nc3n2)cc1,1.1,49.9*,28.9,14.3,-4.63,-0.1,+,S1P3 antag-2=8.7
C=CCNCC(=O)N1N=C(c2ccc3ccccc3c2)CC1c1ccc(OC)cc1 (stereo not given),-6.6,31.1*,14.4,1.4,-0.239,-0.2,.,S1P3 antag-2=1.8
CCn1c(NC(=O)c2ccccc2F)c(-c2cccs2)c(=O)c2ccccc21,-34.5,-21.7,8.3,-17.3,-0.641,0.6,.,
COC(=O)c1cc(=O)n(CCc2ccccc2F)c(=Nc2ccc(F)c(Cl)c2)s1,0.2,.,.,-19.2,-4*,-0.3,+,
CCOC(=O)COc1cccc2c(=O)n(CC(=O)NCc3ccc(F)cc3)ccc12,4.7,29.9*,26.7,32.8*,-0.935,-0.6,.,S1P3 antag-2=0.5;S1P4 antag cf=29.9*;S1P1 antag=72.8*
COc1cc(/C=C(/C#N)C(=O)c2c(C)[nH]c3ccccc23)ccc1OCC#N,-21.6,30.4*,8.6,2.9,2.25,1.2,.,S1P3 antag-2=-6.5
CCCCCCC(=O)N(O)C1CC(=O)N(c2ccc(Br)cc2)C1=O (stereo not given),-3.9,25.2,.,4.2,-0.897,0.6,.,
c1ccc(-n2cc(CNCCc3cscn3)c(-c3ccc4c(c3)OCO4)n2)cc1,13.2,-15.1,-1.0,-10.5,-0.737,-0.3,.,
O=C(c1ccccc1)c1ccccc1N1C(=O)C=CC1=O,-10.8,-9.0,11.4,37.9*,-4.41*,-1.5,+,S1P4 antag cf=103.7*;S1P1 antag=9.2
O=C(Nc1ccc(F)cc1)Nc1cc(OCC(F)(F)F)cc(OCC(F)(F)F)c1,0.6,34.8*,14.6,100.2*,0.268,-1.1,.,S1P3 antag-2=9.6;S1P4 antag cf=110.4*;S1P1 antag=-28.6
CCOC(=O)C1C(=O)C=C(/C=C/c2ccc(N(C)C)cc2)CC1c1ccccc1 (stereo not given),-11.9,3.5,4.5,-3.5,-9.86,3.1,i,
CN(C)c1cccc2c1c(NC(=O)c1ccc(Cl)cc1)nn2C,-11.7,-5.1,12.1,2.4,0.479,0.1,.,
CC(=O)Nc1sc(N/N=C/c2ccccc2)nc1-c1ccc(C)cc1,-34.6,10.4,27.2,23.2,-0.886,-0.4,.,
O=C(NCCCn1ccnc1)C1CC2CCC1C2 (stereo not given),-4.7,.,.,-1.0,-0.0503,-2.6,.,
COc1cccc(C2=NN(C(=O)CCCC(=O)O)C(c3cccs3)C2)c1 (stereo not given),0.6,8.2,18.1,-21.8,-0.595,1.6,.,
CCCCN(C)CC(O)Cn1cc(/C=C/C(=O)c2cccs2)c2ccccc21 (stereo not given),2.8,32.7*,8.3,47.2*,0.0244,1.9,.,S1P3 antag-2=16.3;S1P4 antag cf=61.2*;S1P1 antag=87.6*
CCOC(=O)c1cc(C(=O)OCC)c(=O)[nH]c1N1CCCC1,-48.6,-2.7,12.0,-6.6,0.55,0.3,.,
O=C(/C(=C/c1ccc(Cl)cc1)c1nc2ccccc2[nH]1)c1cccs1,-30.0,.,.,44.0*,-4.47*,-1.4,+,S1P4 antag cf=116.0*;S1P1 antag=74.0*
CCn1c(CNC(=O)Cc2ccc(OC)cc2)nnc1SCC(=O)Nc1ccc(C(=O)O)cc1,4.1,-17.9,13.2,-4.2,-0.524,-0.1,.,
CCN(CC)c1ccc(/C=C/c2cc(-c3ccccc3)c3ccccc3n2)cc1,-12.9,76.1*,15.0,46.3*,-5.64,8.3,i,S1P3 antag-2=90.2*;S1P4 antag cf=90.7*;S1P1 antag=103.8*
CN(C)c1ccc(/C=C/c2ccc3ccccc3n2)cc1,-17.7,46.2*,19.3,31.9*,0.449,20.5*,.,S1P3 antag-2=45.3*;S1P4 ag conf=5.0;S1P1 ag=-17.8;S1P4 antag cf=63.0*;S1P1 antag=44.0*
CCOc1ccc(NC(=O)c2oc3ccccc3c2NC(=O)C2CC2)cc1,.,-46.6,.,.,.,.,.,
O=C(Nc1ccc(Oc2ccc(C(F)(F)F)cn2)c(Cl)c1)C1CC1,5.8,5.5,16.9,10.5,-0.542,1.7,.,
O=C(O)CN(c1cccc(C(F)(F)F)c1)S(=O)(=O)c1ccccc1,-8.8,0.5,6.0,-19.8,-0.301,2.7,.,
SMILES,TbHK1 inh,S1P3 antag-1,Calb biofilm kill,S1P4 antagonist,Dynein transport,S1P4 ag,Dynein confirm,others
Cc1[nH]c2ccccc2c1/C=N/Nc1ccc([N+](=O)[O-])cc1,-7.1,40.2*,8.2,-9.1,-3.9,-2.5,i,S1P3 antag-2=28.1
Clc1nc(CN2CCOCC2)nc2sc3c(c12)CCC3,0.1,-6.8,15.9,3.0,-0.572,0.6,.,
O=C1N/C(=N\S(=O)(=O)Cc2ccccc2)S/C1=C/c1cc([N+](=O)[O-])ccc1O,-12.7,32.0*,20.6,44.2*,-0.394,-0.2,.,S1P3 antag-2=24.7;S1P4 antag cf=58.7*;S1P1 antag=50.2*
O=C1CSC(=S)N1c1cccnc1,-2.1,-1.8,.,-18.3,-0.816,0.4,.,
Cn1c(SCc2ccccc2)nnc1-c1ccc2c(c1)OCO2,-2.7,4.3,.,-10.2,-0.77,0.4,.,
CCCCN1C(=O)/C(=C/C=C2\N(C)c3ccccc3C2(C)C)SC1=S,-0.7,.,.,3.5,-5.05,2.1,i,
CC(=O)Oc1ccc2c(c1)O/C(=C\c1ccncc1)C2=O,-32.1,1.4,12.6,22.7,-0.813,-1.3,.,
